According to PubChem BioAssay:
Calls of active or inactive are those of the source.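 Rule for the calls, unless noted: active = calcium signal rise above buffer-control mean plus 5 SD in both duplicates, and also a hit in the primary screen; inactive = the rest.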

target: Short transient receptor potential channel 4 (Mus musculus) (UniProt Q9QUQ5); experiment: calcium flux activators in TRPC4/5HT1a cells, counter-screen for TRPC4 activator project, cell-based, second counter screen, HEK293 TRPC4/5HT1a, Fluo-4 (AID 434977); conditions: Fluo-4 calcium flux, at 10 µM; active compounds read high

Question: For CN(C)C(CNC(=O)c1oc2ccccc2c1CSc1ncn[nH]1)c1ccco1 (stereo not drawn), which outcome is on record?
Answer: The outcome was “inactive”.

Question: With Cc1nn(-c2ccccc2)c(Cl)c1CN(C(=O)CCl)c1ccc(Cl)cc1 as the compound, how does the outcome read?
Answer: The outcome was “inactive”.

Question: Which outcome does the source give for COc1ccccc1N1CCc2c(C)nc3c(OC)cccc3c21 here?
Answer: The outcome was “inactive”.

Question: With Cc1cc(CN2CCCC(C(=O)Nc3ccc(-c4nc5ccccc5[nH]4)cc3)C2)n[nH]1 (stereo not drawn) as the compound, how does the outcome read?
Answer: The outcome was “inactive”.

Question: Which outcome does the source give for CCCCNCC1C(Oc2ccc(Cl)cc2)C(=O)N1c1ccccc1C (stereo not drawn) here?
Answer: The outcome was “inactive”.

Question: For O=C1COc2ccc(N3C(=O)C=CC3=O)cc2N1, which outcome is on record?
Answer: The outcome was “inactive”.

Question: With Cc1nc2scc(-c3ccccc3)c2c(=O)n1N=C1C=CC(=O)C=C1 as the compound, how does the outcome read?
Answer: Its outcome is “inactive”.

Question: Which outcome does the source give for CCOC(=O)C1=NN(c2ccccc2C)C2=NC(C)=C(C(=O)OC)C(c3cccc(OC)c3)N12 (stereo not drawn) here?
Answer: Its outcome is “inactive”.

Question: For N/C(Cc1cccc2ccccc12)=N\OC(=O)c1cccs1, which outcome is on record?
Answer: The outcome was “inactive”.

Question: With CCCSc1nc(N)nc(-c2cccs2)c1C#N as the compound, how does the outcome read?
Answer: The outcome was “inactive”.

Question: With Cc1ccc(NC(=O)c2cc(N3C(=O)C=CC3=O)ccc2N2CCOCC2)cc1 as the compound, how does the outcome read?
Answer: Its outcome is “inactive”.

Question: For Cc1ccc(NC(=O)CNc2ccccc2CN(C)C2CCCCC2)cc1, which outcome is on record?
Answer: Its outcome is “inactive”.

Question: Which outcome does the source give for CC1(C)CC(NC(=O)c2cc(COc3cccc(C(F)(F)F)c3)on2)CCO1 (stereo not drawn) here?
Answer: The outcome was “inactive”.

Question: With COc1ccc(C2=NN(C(=O)c3ccccc3)C(c3ccc(OC)c(OC)c3)C2)c(O)c1 (stereo not drawn) as the compound, how does the outcome read?
Answer: Its outcome is “inactive”.

Question: For CCCn1nc([N+](=O)[O-])c(C(C#N)c2nc3ccccc3o2)c(Cl)c1=O (stereo not drawn), which outcome is on record?
Answer: The outcome was “inactive”.

Question: With COc1ccc(C(CNc2ccc(C(F)(F)F)cn2)N(C)C)cc1OC (stereo not drawn) as the compound, how does the outcome read?
Answer: The outcome was “inactive”.

Question: With COc1cccc(C2=NN(C(=O)c3ccco3)C(c3ccco3)C2)c1 (stereo not drawn) as the compound, how does the outcome read?
Answer: Its outcome is “inactive”.

Question: With c1ccc(Cn2c(NCc3ccco3)nc3ccccc32)cc1 as the compound, how does the outcome read?
Answer: The outcome was “inactive”.

Question: Which outcome does the source give for CC(=O)c1ccc2c(c1)N(C)c1ccccc1S2 here?
Answer: Its outcome is “inactive”.

Question: Which outcome does the source give for CCOC(=O)C1CCN(CC(O)COc2ccc(C(C)(C)C)cc2)CC1 (stereo not drawn) here?
Answer: The outcome was “inactive”.

Question: For CC(C)C1=Nc2cccc3cccc(c23)N1, which outcome is on record?
Answer: Its outcome is “inactive”.

Question: With Cc1cccc2nc(CSc3ccc(Cl)cc3)cn12 as the compound, how does the outcome read?
Answer: The outcome was “inactive”.

Question: Which outcome does the source give for O=C(NC1CCCCC1)N1CCN(C(c2ccccc2)c2ccccc2)CC1 here?
Answer: The outcome was “inactive”.

Question: Which outcome does the source give for COc1cc(CNC2CCCC2)c(Br)cc1OCc1ccccc1 here?
Answer: The outcome was “inactive”.

Question: For COc1ccc(Nc2cc(C)nc3ccc(OC)cc23)cc1, which outcome is on record?
Answer: The outcome was “inactive”.

Question: With Cc1ccc(NC(=S)N(CCCN(C)C)Cc2cc3cc4c(cc3[nH]c2=O)OCO4)c(C)c1 as the compound, how does the outcome read?
Answer: Its outcome is “inactive”.

Question: For COc1ccc(CN2CCN(Cc3ccc(C(F)(F)F)cc3)CC2)c(OC)c1, which outcome is on record?
Answer: The outcome was “inactive”.

Question: Which outcome does the source give for Cn1cc(CNCC2CCCO2)c(-c2ccc(Oc3ccccc3)cc2)n1 (stereo not drawn) here?
Answer: Its outcome is “inactive”.

Question: For CCCCCCCCCCCCOC(=O)C[N+](C)(C)C, which outcome is on record?
Answer: The outcome was “inactive”.

Question: Which outcome does the source give for CN(C)CCCN(C(=O)c1ccc(S(=O)(=O)N2CCCC2)cc1)c1nc2c(F)cc(F)cc2s1 here?
Answer: Its outcome is “inactive”.

Question: Which outcome does the source give for C=C(c1ccc(O)cc1)c1ccc(O)cc1 here?
Answer: The outcome was “inactive”.

Question: For C/C(N)=C(/C#N)C(=O)COC(=O)CC12CC3CC(CC(C3)C1)C2, which outcome is on record?
Answer: Its outcome is “inactive”.

Question: With Cc1cccc2cc(CN(CCCN(C)C)C(=S)NCCc3ccccc3)c(=O)[nH]c12 as the compound, how does the outcome read?
Answer: Its outcome is “inactive”.

Question: Which outcome does the source give for Nc1cc(C(F)(F)F)ccc1Nc1ccccc1 here?
Answer: The outcome was “inactive”.

Question: With CCC(C)NC(C(=O)Nc1ccc(Cl)c([N+](=O)[O-])c1)c1ccccc1 (stereo not drawn) as the compound, how does the outcome read?
Answer: Its outcome is “inactive”.

Question: Which outcome does the source give for COCCn1c(SCc2cccc([N+](=O)[O-])c2)nc2ccccc2c1=O here?
Answer: Its outcome is “inactive”.

Question: Which outcome does the source give for O=C(Nc1cccc(Cl)c1)N1CCN2C(=O)c3ccccc3C12c1ccccc1 (stereo not drawn) here?
Answer: The outcome was “inactive”.

Question: For CC(C)n1c(NCc2c[nH]c3ccccc23)nc2ccccc21, which outcome is on record?
Answer: The outcome was “inactive”.

Question: With Cc1nn(-c2ccccc2)c2[nH]c(C(F)(F)F)cc(=O)c12 as the compound, how does the outcome read?
Answer: The outcome was “inactive”.

tested on: not listed separately; experiment: calcium flux inhibitors in TRPC4/5HT1a cells, confirmation, counter-screen for TRPC4 inhibitor project, cell-based, second counter screen, HEK293 TRPC4/5HT1a, Fluo-4 (AID 434978;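 active = primary screen active whose calcium signal fell more than 3 SD beyond the full-serotonin control mean in both duplicate plates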;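 for outcome: serotonin given first at submaximal then at maximal dose after compound preincubation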); conditions: Fluo-4 calcium flux, at 10 µM, serotonin added to trigger calcium flux; active compounds read high
Method in brief: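 Material: HEK293 line stably carrying TRPC4 plus 5HT1a receptor | Replicates: Each compound tested on duplicate plates | Benchmarks: ECmax serotonin control wells | Measured by: Kinetic Fluo-4 fluorescence readout of calcium flux | Incubation: 110 s each for compound, submaximal and ECmax serotonin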

Question: Which outcome does the source give for CN(C)C(CNC(=O)c1oc2ccccc2c1CSc1ncn[nH]1)c1ccco1 (stereo not drawn) here?
Answer: Its outcome is “inactive”.

Question: Which inhibition does the source give for Cc1nn(-c2ccccc2)c(Cl)c1CN(C(=O)CCl)c1ccc(Cl)cc1 here?
Answer: Its inhibition is 2.77% (active).

Question: With COc1ccccc1N1CCc2c(C)nc3c(OC)cccc3c21 as the compound, how does the inhibition read?
Answer: Its inhibition is 16.3% (active).

Question: For Cc1cc(CN2CCCC(C(=O)Nc3ccc(-c4nc5ccccc5[nH]4)cc3)C2)n[nH]1 (stereo not drawn), which inhibition is on record?
Answer: Its inhibition is 37.2% (active).

Question: For CCCCNCC1C(Oc2ccc(Cl)cc2)C(=O)N1c1ccccc1C (stereo not drawn), which outcome is on record?
Answer: The outcome was “inactive”.

Question: For O=C1COc2ccc(N3C(=O)C=CC3=O)cc2N1, which inhibition is on record?
Answer: The inhibition was 31.1% (active).

Question: For Cc1nc2scc(-c3ccccc3)c2c(=O)n1N=C1C=CC(=O)C=C1, which inhibition is on record?
Answer: The inhibition was 21% (active).

Question: For CCOC(=O)C1=NN(c2ccccc2C)C2=NC(C)=C(C(=O)OC)C(c3cccc(OC)c3)N12 (stereo not drawn), which inhibition is on record?
Answer: The inhibition was 20.5% (active).

Question: With N/C(Cc1cccc2ccccc12)=N\OC(=O)c1cccs1 as the compound, how does the outcome read?
Answer: Its outcome is “inactive”.

Question: For CCCSc1nc(N)nc(-c2cccs2)c1C#N, which inhibition is on record?
Answer: The inhibition was 36.8% (active).

Question: With Cc1ccc(NC(=O)c2cc(N3C(=O)C=CC3=O)ccc2N2CCOCC2)cc1 as the compound, how does the inhibition read?
Answer: The inhibition was 34.6% (active).

Question: With Cc1ccc(NC(=O)CNc2ccccc2CN(C)C2CCCCC2)cc1 as the compound, how does the inhibition read?
Answer: The inhibition was 33.5% (active).

Question: With CC1(C)CC(NC(=O)c2cc(COc3cccc(C(F)(F)F)c3)on2)CCO1 (stereo not drawn) as the compound, how does the inhibition read?
Answer: Its inhibition is 25.2% (active).

Question: Which outcome does the source give for COc1ccc(C2=NN(C(=O)c3ccccc3)C(c3ccc(OC)c(OC)c3)C2)c(O)c1 (stereo not drawn) here?
Answer: The outcome was “inactive”.

Question: Which inhibition does the source give for CCCn1nc([N+](=O)[O-])c(C(C#N)c2nc3ccccc3o2)c(Cl)c1=O (stereo not drawn) here?
Answer: The inhibition was 39.9% (active).

Question: With COc1ccc(C(CNc2ccc(C(F)(F)F)cn2)N(C)C)cc1OC (stereo not drawn) as the compound, how does the outcome read?
Answer: The outcome was “inactive”.

Question: For COc1cccc(C2=NN(C(=O)c3ccco3)C(c3ccco3)C2)c1 (stereo not drawn), which inhibition is on record?
Answer: The inhibition was 20.6% (active).

Question: Which inhibition does the source give for c1ccc(Cn2c(NCc3ccco3)nc3ccccc32)cc1 here?
Answer: The inhibition was 25.2% (active).

Question: Which inhibition does the source give for CC(=O)c1ccc2c(c1)N(C)c1ccccc1S2 here?
Answer: Its inhibition is 36.8% (active).

Question: For CCOC(=O)C1CCN(CC(O)COc2ccc(C(C)(C)C)cc2)CC1 (stereo not drawn), which inhibition is on record?
Answer: Its inhibition is 41.5% (active).

Question: Which inhibition does the source give for CC(C)C1=Nc2cccc3cccc(c23)N1 here?
Answer: The inhibition was 17.1% (active).

Question: With Cc1cccc2nc(CSc3ccc(Cl)cc3)cn12 as the compound, how does the inhibition read?
Answer: Its inhibition is 21.9% (active).

Question: Which outcome does the source give for O=C(NC1CCCCC1)N1CCN(C(c2ccccc2)c2ccccc2)CC1 here?
Answer: Its outcome is “inactive”.

Question: With COc1cc(CNC2CCCC2)c(Br)cc1OCc1ccccc1 as the compound, how does the inhibition read?
Answer: The inhibition was 34.4% (active).

Question: With COc1ccc(Nc2cc(C)nc3ccc(OC)cc23)cc1 as the compound, how does the outcome read?
Answer: Its outcome is “inactive”.

Question: Which inhibition does the source give for Cc1ccc(NC(=S)N(CCCN(C)C)Cc2cc3cc4c(cc3[nH]c2=O)OCO4)c(C)c1 here?
Answer: The inhibition was 14.4% (active).

Question: With COc1ccc(CN2CCN(Cc3ccc(C(F)(F)F)cc3)CC2)c(OC)c1 as the compound, how does the inhibition read?
Answer: Its inhibition is 23% (active).

Question: With Cn1cc(CNCC2CCCO2)c(-c2ccc(Oc3ccccc3)cc2)n1 (stereo not drawn) as the compound, how does the inhibition read?
Answer: The inhibition was 45.9% (active).

Question: Which inhibition does the source give for CCCCCCCCCCCCOC(=O)C[N+](C)(C)C here?
Answer: Its inhibition is 37.5% (active).

Question: With CN(C)CCCN(C(=O)c1ccc(S(=O)(=O)N2CCCC2)cc1)c1nc2c(F)cc(F)cc2s1 as the compound, how does the outcome read?
Answer: The outcome was “inactive”.

Question: With C=C(c1ccc(O)cc1)c1ccc(O)cc1 as the compound, how does the inhibition read?
Answer: The inhibition was 29.6% (active).

Question: With C/C(N)=C(/C#N)C(=O)COC(=O)CC12CC3CC(CC(C3)C1)C2 as the compound, how does the inhibition read?
Answer: The inhibition was 32.2% (active).

Question: For Cc1cccc2cc(CN(CCCN(C)C)C(=S)NCCc3ccccc3)c(=O)[nH]c12, which outcome is on record?
Answer: The outcome was “inactive”.

Question: With Nc1cc(C(F)(F)F)ccc1Nc1ccccc1 as the compound, how does the inhibition read?
Answer: Its inhibition is 27.6% (active).

Question: Which outcome does the source give for CCC(C)NC(C(=O)Nc1ccc(Cl)c([N+](=O)[O-])c1)c1ccccc1 (stereo not drawn) here?
Answer: The outcome was “inactive”.

Question: With COCCn1c(SCc2cccc([N+](=O)[O-])c2)nc2ccccc2c1=O as the compound, how does the inhibition read?
Answer: The inhibition was 20.4% (active).

Question: Which outcome does the source give for O=C(Nc1cccc(Cl)c1)N1CCN2C(=O)c3ccccc3C12c1ccccc1 (stereo not drawn) here?
Answer: Its outcome is “inactive”.

Question: Which inhibition does the source give for CC(C)n1c(NCc2c[nH]c3ccccc23)nc2ccccc21 here?
Answer: The inhibition was 26.4% (active).

Question: Which inhibition does the source give for Cc1nn(-c2ccccc2)c2[nH]c(C(F)(F)F)cc(=O)c12 here?
Answer: The inhibition was 31.7% (active).
